Experimental data published in ChEMBL document CHEMBL1123927, “Leukotriene receptor antagonists. 2. The [[(tetrazol-5-ylaryl)oxy]methyl]acetophenone derivatives” (J Med Chem, 1987).
The source made the active and inactive calls. The calls are words filed in the database; no cut-off is given here.

Species on record: Cavia porcellus
Test: Antagonist activity was evaluated against LTD4-induced contraction in guinea pig ileum
Type: functional
Conditions: read-out: pA2 (converted)
In short: (§1)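 Isolated guinea pig ileum contracted with a submaximal concentration of LTD4. Two, three or four antagonist concentrations were tested on a single ileum. […] Alternatively, pKB was taken as -log of the antagonist concentration producing a twofold rightward shift of the LTD4 concentration-response curve.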

SMILES | Kb [nM]
CCCc1c(OCCCCc2nnn[nH]2)ccc(C(C)=O)c1O [TOMELUKAST] | 63.1

Target: Cysteinyl leukotriene receptor (Cavia porcellus)
Test: Inhibition of LTD4-induced contraction in guinea pig ileum
Conditions: not given

SMILES | -Log IC50
CCc1c(COc2ccc(-c3nn[nH]n3)cc2)ccc(C(C)=O)c1O | 7.9
CCCc1c(CSc2ccc(-c3nn[nH]n3)cc2)ccc(C(C)=O)c1O | 7.7
CCCc1c(OCc2ccc(-c3nn[nH]n3)cc2)ccc(C(C)=O)c1O | 7
CCCc1c(CSCc2ccc(-c3nn[nH]n3)cc2)ccc(C(C)=O)c1O | 6.5
CCCc1c(COc2cccc(OCc3nn[nH]n3)c2)ccc(C(C)=O)c1O | 8
CCCc1c(COc2ccccc2Cc2nnn[nH]2)ccc(C(C)=O)c1O | 6.2
CCCc1c(COc2ccc(OCc3nn[nH]n3)cc2)ccc(C(C)=O)c1O | 7.8
CC(=O)c1ccc(COc2ccc(-c3nn[nH]n3)cc2)c(C)c1O | 7
CCCCc1c(COc2ccc(-c3nn[nH]n3)cc2)ccc(C(C)=O)c1O | 7.9
CCCc1c(COc2ccc(/C=C/c3nn[nH]n3)cc2)ccc(C(C)=O)c1O | 7.4
CCCc1c(COc2ccc(-c3nn[nH]n3)cc2)ccc(C(C)=O)c1O | 8
CCCc1c(COCCOc2ccc(-c3nn[nH]n3)cc2)ccc(C(C)=O)c1O | 7.3
CCCc1c(COc2ccc(-c3nn[nH]n3)cc2)ccc(C=O)c1O | 6.4

Second part, the compound after the results:

-Log IC50 | SMILES
5.8 | CCCc1c(COc2ccc(Cc3nnn[nH]3)cc2)ccc(/C(C)=N\O)c1O
7.3 | CCCc1c(COc2ccc(CCCc3nnn[nH]3)cc2)ccc(C(C)=O)c1O
7 | CCCc1c(COc2ccc(Cc3nnn[nH]3)cc2)ccc(C(=O)CC)c1O
7.7 | CC(=O)c1ccc(COc2ccc(Cc3nnn[nH]3)cc2)c(CC(C)C)c1O
6.3 | CCCc1c(COc2ccc(Cc3nnn[nH]3)cc2)ccc(C(C)=O)c1OC
8.1 | CCCc1c(COc2ccc(CCc3nnn[nH]3)cc2)ccc(C(C)=O)c1O
7.8 | CCCCc1c(COc2ccc(Cc3nnn[nH]3)cc2)ccc(C(C)=O)c1O
7.9 | CCc1c(COc2ccc(Cc3nnn[nH]3)cc2)ccc(C(C)=O)c1O
7 | CCCc1c(COc2cccc(Cc3nnn[nH]3)c2)ccc(C(C)=O)c1O
8 | CCCc1c(COc2ccc(Cc3nnn[nH]3)cc2)ccc(C(C)=O)c1O [LY-163443]
7.5 | CCCc1c(CNc2ccc(Cc3nnn[nH]3)cc2)ccc(C(C)=O)c1O
7 | CCCc1c(COCCOc2ccc(Cc3nnn[nH]3)cc2)ccc(C(C)=O)c1O
6.2 | CCCc1c(COc2ccc(Cc3nnn(C)n3)cc2)ccc(C(C)=O)c1O
7.9 | CCCc1c(COc2ccc(C(C)c3nnn[nH]3)cc2)ccc(C(C)=O)c1O (stereo unspecified)

Species on record: Cavia porcellus
Test: Inhibition of LTD4-induced contraction in guinea pig ileum. Not active at highest concentration tested, 1 x 10 E-5 M
Type: functional
Conditions: not given
In short: as §1

SMILES | -Log IC50
CCCc1c(COc2ccc(-c3nn[nH]n3)cc2)ccc(C(=O)c2ccccc2)c1O | inactive
CCCc1c(COc2ccc(Cc3nnnn3C)cc2)ccc(C(C)=O)c1O | inactive

Species on record: Cavia porcellus
Test: Inhibition of LTD4-induced contraction in guinea pig ileum. Not active at highest concentration tested, 3 x 10 E-6 M
Type: functional
Conditions: not given
In short: as §1

SMILES | -Log IC50
CC(=O)c1ccc(COc2ccc(Cc3nnn[nH]3)cc2)cc1O | inactive
